Experimental data reported in ChEMBL document CHEMBL1914423, “New imidazo[2,1-b]thiazole derivatives: synthesis, in vitro anticancer evaluation, and in silico studies” (Eur J Med Chem, 2011).

Legend:
Type in all cases: functional
CCRF-CEM = assay: Anticancer activity against human CCRF-CEM cells after 48 hrs by SRB assay
Procedure, shortened: (§1)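 NCI five-dose screen. Cells in RPMI 1640 with 5% FBS and 2 mM L-glutamine, seeded at 5000–40,000 cells/well according to doubling time, then pre-incubated 24 h at 37 °C in 5% CO2. Drugs dissolved in DMSO, five concentrations by 10-fold or 1/2-log dilution. Cells fixed with TCA, SRB-stained, A515 read. IC50 solved from [(Ti−Tz)/(C−Tz)]×100 = 50.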

HL-60(TB) = assay: Anticancer activity against human HL-60(TB) cells after 48 hrs by SRB assay; settings: HL-60, 48 h
Procedure, shortened: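 NCI-60 five-dose screen. Cells grown in RPMI 1640 with 5% FBS and 2 mM L-glutamine, seeded at 5000–40,000 cells/well, and held 24 h at 37 °C and 5% CO₂ before drug. DMSO stocks were diluted into five concentrations (10-fold or ½-log steps). Settled suspension cells were fixed with cold TCA, SRB-stained, and read at 515 nm. […] was taken where [(Ti−Tz)/(C−Tz)]×100 = 50.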

K562 = assay: Anticancer activity against human K562 cells after 48 hrs by SRB assay; settings: K562, 48 h; procedure, shortened: as §1
A549 = assay: Anticancer activity against human A549 cells after 48 hrs by SRB assay; settings: A549, 48 h; procedure, shortened: as §1
NCI-H226 = assay: Anticancer activity against human NCI-H226 cells after 48 hrs by SRB assay; settings: NCI-H226, 48 h
NCI-H460 = assay: Anticancer activity against human NCI-H460 cells after 48 hrs by SRB assay; settings: NCI-H460, 48 h
HCC 2998 = assay: Anticancer activity against human HCC2998 cells after 48 hrs by SRB assay; settings: HCC 2998, 48 h; procedure, shortened: as §1
HCT-116 = assay: Anticancer activity against human HCT116 cells after 48 hrs by SRB assay; settings: HCT-116, 48 h; procedure, shortened: as §1
KM12 = assay: Anticancer activity against human KM12 cells after 48 hrs by SRB assay; settings: KM12, 48 h; procedure, shortened: as §1
SF-295 = assay: Anticancer activity against human SF295 cells after 48 hrs by SRB assay; settings: SF-295, 48 h
SNB-19 = assay: Anticancer activity against human SNB19 cells after 48 hrs by SRB assay; settings: SNB-19, 48 h
U-251 = assay: Anticancer activity against human U251 cells after 48 hrs by SRB assay; settings: U-251, 48 h
Procedure, shortened: (§2)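 NCI-60 five-dose mode: cells in RPMI 1640 with 5% FBS and 2 mM glutamine, plated at 5000–40,000 cells/well, and preincubated 24 h, with time-zero plates TCA-fixed. Drug given at five concentrations (10-fold or ½-log serial dilutions). Cold TCA fixation 60 min at 4 °C, SRB stain, Tris solubilization, A515. IC50 taken where [(Ti−Tz)/(C−Tz)]×100 = 50.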

LOX IMVI = assay: Anticancer activity against human LOXIMVI cells after 48 hrs by SRB assay; procedure, shortened: as §1
M14 = assay: Anticancer activity against human M14 cells after 48 hrs by SRB assay; settings: M14, 48 h; procedure, shortened: as §1
SK-MEL-5 = assay: Anticancer activity against human SK-MEL-5 cells after 48 hrs by SRB assay; settings: SK-MEL-5, 48 h
UACC-62 = assay: Anticancer activity against human UACC62 cells after 48 hrs by SRB assay; settings: UACC-62, 48 h; procedure, shortened: as §2
IGROV-1 = assay: Anticancer activity against human IGROV1 cells after 48 hrs by SRB assay; settings: IGROV-1, 48 h; procedure, shortened: as §1
OVCAR-4 = assay: Anticancer activity against human OVCAR4 cells after 48 hrs by SRB assay; settings: OVCAR-4, 48 h
OVCAR-5 = assay: Anticancer activity against human OVCAR5 cells after 48 hrs by SRB assay; settings: OVCAR-5, 48 h
NCI/ADR-RES = assay: Anticancer activity against human NCI/ADR-RES cells after 48 hrs by SRB assay
A498 = assay: Anticancer activity against human A498 cells after 48 hrs by SRB assay; settings: A498, 48 h; procedure, shortened: as §1
ACHN = assay: Anticancer activity against human ACHN cells after 48 hrs by SRB assay; procedure, shortened: as §1
RXF 393 = assay: Anticancer activity against human RXF393 cells after 48 hrs by SRB assay; settings: RXF 393, 48 h
SN12C = assay: Anticancer activity against human SN12C cells after 48 hrs by SRB assay
UO-31 = assay: Anticancer activity against human UO31 cells after 48 hrs by SRB assay; settings: UO-31, 48 h; procedure, shortened: as §2
DU-145 = assay: Anticancer activity against human DU145 cells after 48 hrs by SRB assay; settings: DU-145, 48 h; procedure, shortened: as §1
MCF7 = assay: Anticancer activity against human MCF7 cells after 48 hrs by SRB assay; settings: MCF7, 48 h; procedure, shortened: as §1
[1] = Anticancer activity against human Hs 578T cells after 48 hrs by SRB assay; procedure, shortened: as §1
[2] = read-out: LC50 (the source's name)

In the case of `O=C(NCCNc1nccc(-c2c(-c3cccc(O)c3)nc3sccn23)n1)c1ccccc1`, the GI50 (CCRF-CEM) is reported as 3.38 µM, the TGI (CCRF-CEM) is reported as 34.1 µM and the CC50 (CCRF-CEM; [2]) is reported as greater than 100 µM. It also gave a GI50 (HL-60(TB)) of 10.2 µM, a TGI (HL-60(TB)) of 29.6 µM and a GI50 (K562) of 9.11 µM. It also gave a TGI (K562) greater than 100 µM, a CC50 (K562; [2]) greater than 100 µM and a GI50 (A549) of 9.21 µM. The TGI (A549) was 46.5 µM, the GI50 (NCI-H226) was 7.95 µM and the TGI (NCI-H226) was 45.3 µM. It also gave a GI50 (NCI-H460) of 10.4 µM, a TGI (NCI-H460) of 27.5 µM and a GI50 (HCC 2998) of 13.8 µM. The TGI (HCC 2998) was 31.2 µM, the CC50 (HCC 2998; [2]) was 70.3 µM and the GI50 (HCT-116) was 4.82 µM. It also gave a TGI (HCT-116) of 17.5 µM, a CC50 (HCT-116; [2]) of 49.6 µM and a GI50 (KM12) of 12.1 µM. The TGI (KM12) was 28.5 µM, the CC50 (KM12; [2]) was 67.1 µM and the GI50 (SF-295) was 12.9 µM. For the same compound, the TGI (SF-295) was 38 µM, the CC50 (SF-295; [2]) was greater than 100 µM and the GI50 (SNB-19) was 29.4 µM. It also gave a TGI (SNB-19) greater than 100 µM, a CC50 (SNB-19; [2]) greater than 100 µM and a GI50 (U-251) of 17.9 µM. It also gave a TGI (U-251) greater than 100 µM, a CC50 (U-251; [2]) greater than 100 µM and a GI50 (LOX IMVI) of 3.22 µM. The TGI (LOX IMVI) was 17.8 µM, the CC50 (LOX IMVI; [2]) was 80.2 µM and the GI50 (M14) was 0.434 µM. For the same compound, the TGI (M14) was 12.3 µM, the CC50 (M14; [2]) was 37.3 µM and the GI50 (SK-MEL-5) was 4.15 µM. It also gave a TGI (SK-MEL-5) of 17.5 µM, a CC50 (SK-MEL-5; [2]) of 43.4 µM and a GI50 (UACC-62) of 0.211 µM. It also gave a TGI (UACC-62) of 1.37 µM, a CC50 (UACC-62; [2]) of 25.2 µM and a GI50 (IGROV-1) of 3.61 µM. For the same compound, the TGI (IGROV-1) was 50.8 µM, the CC50 (IGROV-1; [2]) was greater than 100 µM and the GI50 (OVCAR-4) was 13.9 µM. It also gave a TGI (OVCAR-4) of 84.6 µM, a CC50 (OVCAR-4; [2]) greater than 100 µM and a GI50 (OVCAR-5) of 18.3 µM. For the same compound, the TGI (OVCAR-5) was 61.8 µM, the CC50 (OVCAR-5; [2]) was greater than 100 µM and the GI50 (NCI/ADR-RES) was 34.8 µM. For the same compound, the TGI (NCI/ADR-RES) was greater than 100 µM, the CC50 (NCI/ADR-RES; [2]) was greater than 100 µM and the GI50 (A498) was 3.68 µM. The TGI (A498) was 19.3 µM, the CC50 (A498; [2]) was 58 µM and the GI50 (ACHN) was 6.43 µM. The TGI (ACHN) was 34.9 µM, the CC50 (ACHN; [2]) was greater than 100 µM and the GI50 (RXF 393) was 4.14 µM. It also gave a TGI (RXF 393) of 22.2 µM, a CC50 (RXF 393; [2]) of 98.1 µM and a GI50 (SN12C) of 9.04 µM. It also gave a TGI (SN12C) of 38.4 µM, a CC50 (SN12C; [2]) greater than 100 µM and a GI50 (UO-31) of 12.2 µM. For the same compound, the TGI (UO-31) was 88.7 µM, the CC50 (UO-31; [2]) was greater than 100 µM and the GI50 (DU-145) was 19.7 µM. It also gave a TGI (DU-145) of 68.7 µM, a CC50 (DU-145; [2]) greater than 100 µM and a GI50 (MCF7) of 3.24 µM. For the same compound, the TGI (MCF7) was 14.9 µM, the CC50 (MCF7; [2]) was 46.5 µM and the GI50 [1] was 4.86 µM. The TGI [1] was 38.3 µM and the CC50 [1, 2] was greater than 100 µM.
